In the library only some 1.8% were active in any assay of this set; here they are far more common.
DDE Tn6 FP inh: DD(E)-Tn6 binding inhibition, primary FP screen; inhibition, % at 8.3 µM; P02675; Fibrin DD(E) TRITC-Tn6 fluorescence polarization displacement; hit rate 0.21% among 370,000;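 active = inhibition above a per-campaign cutoff: mean of compounds within control limits plus 3 SD, cut at about 15% in these data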;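 note: 0% = median of all compound wells on the plate and 100% = blocking peptide control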
DDE Tn7 FP inh: inhibitors of Tn7 peptide binding to human fibrin DD(E). AID 720508. inhibition, % at 8.3 µM. FP displacement of FITC-Tn7 peptide from fibrin DD(E); 0% = median of compound wells per plate. hit rate 0.13% among 370,000;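 active = inhibition above the mean of compounds falling within the control limits plus 3 SD of them, cut at about 14% in these data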;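 note: 0% = plate median of compound wells and 100% = 10 µM Aha-Tn7 peptide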
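Also added: labelled Tn7 tracer, 0.1 µM; Assay system: human fibrin DD(E) protein; Amount: 2 µM fibrin DD(E); Schedule: 10 min compound pre-incubation, 3 h probe incubation at room temperature; Repeats: one replicate per compound; Read-out basis: percent inhibition; Measured by: fluorescence polarization of the labelled Tn7 tracer.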
ARNT TACC3 PPI: disrupts binding between human ARNT and TACC3. hit rate 0.66% among 390,000. inhibition, % at 9.99 µM. AlphaScreen His-ARNT PAS-B/GST-TACC3 binding, luminescence; TACC3 fragment carries E629A point mutation;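 active = mean inhibition of replicates at least 50% and at least half of replicates each reaching 50%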;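 note: 0% = complete ARNT plus TACC3 wells and 100% = ARNT alone without TACC3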
CAL PDZ FP-1: inhibitors of human CAL PDZ peptide binding. Q9HD26. purified CAL PDZ, TMR-peptide fluorescence polarization, 1 h. inhibition, % at 20 µM. hit rate 0.02% among 330,000;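 active = highest replicate inhibition of at least 40%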;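 note: plate controls were DMSO neutral control wells for no effect and unlabeled competitor peptide control wells for full effect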
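Control set: unlabelled peptide and DMSO controls / Material: purified CerCALP PDZ construct / Timing: 1 h incubation at room temperature before polarization reading / Doses: 20 µM, one dose / Detection: fluorescence polarization (mP)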
GRK2 aptamer HTS: inhibitors of human GRK2 displacing RNA aptamer. bead flow cytometry, FAM-aptamer displacement from GRK2. inhibition of aptamer binding, % at 10 µM. hit rate 0.59% among 330,000;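 active = inhibition of aptamer binding above 40%, roughly 3 SD of noise, on plates passing a quality check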;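 note: median bead fluorescence of bound FAM aptamer so fluorescent compounds give negative values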
Target sequence (P25098 whole entry, looked up): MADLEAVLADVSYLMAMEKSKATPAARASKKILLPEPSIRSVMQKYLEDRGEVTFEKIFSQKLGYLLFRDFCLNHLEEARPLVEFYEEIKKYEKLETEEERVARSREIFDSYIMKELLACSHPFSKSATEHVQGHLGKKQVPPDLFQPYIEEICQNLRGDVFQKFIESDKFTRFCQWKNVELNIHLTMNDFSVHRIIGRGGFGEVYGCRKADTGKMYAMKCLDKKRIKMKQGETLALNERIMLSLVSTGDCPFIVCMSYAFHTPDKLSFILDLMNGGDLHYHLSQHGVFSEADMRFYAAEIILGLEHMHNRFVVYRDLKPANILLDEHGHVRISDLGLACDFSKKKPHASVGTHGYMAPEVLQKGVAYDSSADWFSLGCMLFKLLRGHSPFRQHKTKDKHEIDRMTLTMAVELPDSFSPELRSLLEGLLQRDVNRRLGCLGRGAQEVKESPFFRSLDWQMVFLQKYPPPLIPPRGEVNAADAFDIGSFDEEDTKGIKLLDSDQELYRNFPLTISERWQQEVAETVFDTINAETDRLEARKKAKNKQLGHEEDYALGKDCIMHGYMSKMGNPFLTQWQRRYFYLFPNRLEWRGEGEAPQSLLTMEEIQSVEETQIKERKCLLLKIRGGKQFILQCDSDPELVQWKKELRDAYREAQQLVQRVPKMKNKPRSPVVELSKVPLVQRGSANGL
CAL PDZ FP-2: inhibitors of human CAL PDZ peptide binding; inhibition, % at 24.9 µM; hit rate 0.92% among 300,000; Q9HD26; purified CAL PDZ, TMR-peptide fluorescence polarization, 1 h;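 active = mean inhibition of at least 30% with at least half of replicates also reaching 30%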;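 note: 0% = DMSO neutral control and 100% = excess unlabeled competitor peptide PRC23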
GRK2 CP1: human GRK2 inhibition confirmation, cherry pick 1; shares compounds with GRK2 aptamer HTS; AID 504451; aptamer displacement, % at 10 µM; hit rate 4% among 2,000; bead-bound GRK2, FAM-aptamer displacement, flow cytometry;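 active = aptamer displacement above 40%, near three times the noise of non-fluorescent compounds, on plates passing quality checks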;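 note: negative values mostly reflect intrinsic compound fluorescence rather than true enhancement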
Aptamer quench SP: aptamer fluorescence quenching in GRK2 counter-screen. shares compounds with GRK2 aptamer HTS. Carboxyfluorescein RNA aptamer on beads, flow cytometry quenching; stronger effect = lower value. fluorescence response (% of DMSO), % at 10 µM. 2,000 tested, under 10 active. AID 504580;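 active = compounds that quench the bead-bound fluorescent RNA probe, cutting fluorescence to under half of the solvent control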;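 note: counterscreen run without GRK2 so only probe quenching by compound is measured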
GRK2 confirm 2: human GRK2 inhibition confirmation, cherry pick 2. inhibition of aptamer binding, % at 10 µM. 360 tested, under 10 active. bead-bound GRK2, FAM-aptamer displacement, flow cytometry. shares compounds with GRK2 aptamer HTS. AID 504782;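 active = inhibition of aptamer binding above 40%, about triple the noise seen with nonglowing compounds, on plates passing quality control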;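 note: negative values mostly come from compounds that fluoresce themselves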
FAM quench SP: quenches fluorescent RNA aptamer, GRK2 hit artifact; carboxyfluorescein RNA aptamer beads, flow cytometry quenching; stronger effect = lower value; fluorescence response vs DMSO, % at 10 µM; shares compounds with GRK2 aptamer HTS; AID 588494; 360 tested, under 10 active;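 active = response vs DMSO under 50%, meaning signal dropped by over half, treated as fluorescence quencher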;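 note: labelled aptamer on streptavidin beads without GRK2 as a quench counter-screen; 100% = bead fluorescence of DMSO wells and lower means quenching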
Numbers without * were called inactive.

For COc1ccc(NC(=O)CCCOc2ccc(Cl)c(C)c2)cc1S(=O)(=O)N1CCOCC1 the results were DDE Tn6 FP inh 2, DDE Tn7 FP inh 5, CAL PDZ FP-1 -3, GRK2 aptamer HTS 4 and CAL PDZ FP-2 1.
Screening CC(Oc1ccccc1)c1ccnn1S(C)(=O)=O (stereo not drawn) returned DDE Tn6 FP inh 0, DDE Tn7 FP inh -5, CAL PDZ FP-1 -3, GRK2 aptamer HTS 38, CAL PDZ FP-2 2, GRK2 CP1 1 and Aptamer quench SP 98.
Cc1cc(=O)oc2c(C)c(OCC(=O)NCCCN3CCOCC3)ccc12 was read as DDE Tn6 FP inh 1, DDE Tn7 FP inh 3, ARNT TACC3 PPI 1, CAL PDZ FP-1 -2, GRK2 aptamer HTS 29 and CAL PDZ FP-2 -3.
Screening COc1ccc(NC(=O)N(Cc2ccc3c(c2)OCO3)C2CC(=O)N(c3ccc(OC)cc3)C2=O)cc1 (stereo not drawn) returned DDE Tn6 FP inh -9, DDE Tn7 FP inh -1, ARNT TACC3 PPI 13, GRK2 aptamer HTS 99*, CAL PDZ FP-2 0, GRK2 CP1 1 and Aptamer quench SP 101.
CCC(=O)N(C)C[C@H]1Oc2cc(C#CC(C)C)ccc2S(=O)(=O)N([C@H](C)CO)C[C@@H]1C was read as ARNT TACC3 PPI -7.
`CN(C)CC(=O)Nc1ccc2c(c1)[C@H]1C[C@@H](CC(=O)NCc3ccccc3F)O[C@@H](CO)[C@H]1O2` gave ARNT TACC3 PPI 0.
CCC1Sc2ccc(S(=O)(=O)CCC(=O)Nc3ccccc3Cl)cc2NC1=O (stereo not drawn) was read as DDE Tn6 FP inh -1, DDE Tn7 FP inh 7, ARNT TACC3 PPI 2, CAL PDZ FP-1 -2, GRK2 aptamer HTS 1, CAL PDZ FP-2 -2, GRK2 confirm 2 28 and FAM quench SP 98.
Screening NC(CCCCCP(=O)(c1ccccc1)c1ccccc1)C(=O)O (stereo not drawn) returned GRK2 aptamer HTS 87*, GRK2 CP1 -5 and Aptamer quench SP 96.
For C[C@@H]1CCCCO[C@H](CN(C)Cc2ccc3c(c2)OCO3)[C@@H](C)CN([C@@H](C)CO)C(=O)c2cc(NC(=O)Nc3ccc(C(F)(F)F)cc3)ccc2O1 the results were ARNT TACC3 PPI 29.
Screening Cc1noc(C)c1COc1cccc(C(=O)NCc2ccccc2Cl)c1 returned DDE Tn6 FP inh 1, DDE Tn7 FP inh -1, CAL PDZ FP-1 -2, GRK2 aptamer HTS 1, CAL PDZ FP-2 -2, GRK2 CP1 2 and Aptamer quench SP 94.
For CN(Cc1ccccc1)Cc1nc2c(c(=O)n(C)c(=O)n2C)n1CCc1ccccc1 the results were DDE Tn6 FP inh -3, DDE Tn7 FP inh 4, ARNT TACC3 PPI 3, CAL PDZ FP-1 -4, GRK2 aptamer HTS 40, CAL PDZ FP-2 -2, GRK2 CP1 -1 and Aptamer quench SP 98.
`Cc1ccc(S(=O)(=O)Nc2cccc3c2O[C@@H](CN(C)Cc2ccc(-c4ccccc4)cc2)[C@@H](C)CN([C@@H](C)CO)C3=O)cc1` gave ARNT TACC3 PPI 5.
For C[C@H]1CN([C@@H](C)CO)C(=O)c2cc(-c3cccc(F)c3)cnc2O[C@@H]1CN(C)Cc1cccnc1 the results were ARNT TACC3 PPI 0.
